≈ marks a conversion by molar mass, not a printed value.
Tests used:
Type in all cases: functional
Streptococcus pyogenes [1] = test: Antibacterial activity measured as mouse protection against Streptococcus pyogenes C 203 after subcutaneous administration; conditions: for ED50: Streptococcus pyogenes, C 203, sc, read-out: PD50
Staphylococcus aureus [2] = test: Minimum inhibitory concentration was evaluated in vitro against Staphylococcus aureus UC 76
Procedure, shortened: (§1)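 Standard microtitration broth assay against a panel of 10 Gram-positive and Gram-negative organisms. MIC read in µg/mL and averaged over multiple experiments.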

Escherichia coli [3] = test: Antibacterial activity against Escherichia coli Vogel after subcutaneous administration in mouse; conditions: Escherichia coli, sc; read-out: PD50
Providencia rettgeri = test: Minimum inhibitory concentration was evaluated in vitro against Providencia rettgeri M1771; procedure, shortened: as §1
Enterococcus faecalis = test: Minimum inhibitory concentration was evaluated in vitro against Enterococcus faecalis MGH-2; procedure, shortened: as §1
Pseudomonas aeruginosa = test: Minimum inhibitory concentration was evaluated in vitro against Pseudomonas aeruginosa UI-18; procedure, shortened: as §1
Escherichia coli [4] = test: Antibacterial activity against Escherichia coli Vogel after oral administration in mouse; conditions: Escherichia coli, po; read-out: PD50
Enterobacter cloacae = test: Minimum inhibitory concentration in vitro against Enterobacter cloacae MA 2646
Streptococcus pyogenes [5] = test: Compounds were evaluated in vivo for antibacterial activity for mouse protection against Streptococcus pyogenes C 203 after oral administration; conditions: for ED50: Streptococcus pyogenes, C 203, po, read-out: PD50
Streptococcus pyogenes [6] = test: Minimum inhibitory concentration was evaluated in vitro against Streptococcus pyogenes C 203; procedure, shortened: as §1
Klebsiella pneumoniae = test: Minimum inhibitory concentration was evaluated in vitro against Klebsiella pneumoniae MGH2; procedure, shortened: as §1
Escherichia coli [7] = test: Antibacterial activity in vitro against Escherichia coli Vogel; procedure, shortened: as §1
Streptococcus pneumoniae = test: Minimum inhibitory concentration was evaluated in vitro against Streptococcus pneumoniae SV-1; procedure, shortened: as §1
Staphylococcus aureus [8] = test: Minimum inhibitory concentration was evaluated in vitro against Staphylococcus aureus H 228; procedure, shortened: as §1
[9] = Staphylococcus aureus, read-out: MIC
[10] = Providencia rettgeri, read-out: MIC
[11] = Enterococcus faecalis, read-out: MIC
[12] = Pseudomonas aeruginosa, read-out: MIC
[13] = Enterobacter cloacae, read-out: MIC
[14] = Streptococcus pyogenes, read-out: MIC
[15] = Klebsiella pneumoniae, read-out: MIC
[16] = Escherichia coli, read-out: MIC
[17] = Streptococcus pneumoniae, read-out: MIC

Row | Compound | ED50 (Streptococcus pyogenes [1]) [mg/kg] | MIC (Staphylococcus aureus [2]; [9]) [µg/mL] | MIC (Providencia rettgeri; [10]) [µg/mL] | MIC (Enterococcus faecalis; [11]) [µg/mL] | MIC (Pseudomonas aeruginosa; [12]) [µg/mL] | MIC (Enterobacter cloacae; [13]) [µg/mL] | ED50 (Streptococcus pyogenes [5]) [mg/kg] | PD50 (Streptococcus pyogenes [5]) [mg/kg] | MIC (Streptococcus pyogenes [6]; [14]) [µg/mL] | MIC (Klebsiella pneumoniae; [15]) [µg/mL] | MIC (Escherichia coli [7]; [16]) [µg/mL] | MIC (Streptococcus pneumoniae; [17]) [µg/mL] | MIC (Staphylococcus aureus [8]; [9]) [µg/mL] | other results
1 | CCNCC1CCN(c2cc3c(cc2F)c(=O)c(C(=O)O)cn3C2CC2)C1 (stereo not given) | 5 | 0.013 (≈ 0.0348 µM) |  |  |  |  |  |  |  |  |  |  |  | ED50 (Escherichia coli [3]): 3 mg/kg
2 | NC1CCN(c2c(F)cc3c(=O)c(C(=O)O)cn(C4CC4)c3c2F)C1 (stereo not given) | 2 |  | 0.05 (≈ 0.143 µM) | 0.05 (≈ 0.143 µM) | 0.1 (≈ 0.286 µM) | 0.025 (≈ 0.0716 µM) | 8 |  |  |  |  |  |  | ED50 (Escherichia coli [4]): 1 mg/kg
3 | CN[C@@H](C)[C@@H]1CCN(c2nc3c(cc2F)c(=O)c(C(=O)O)cn3C2CC2)C1 |  |  |  |  |  |  |  | 11 |  |  |  |  |  | PD50 (Streptococcus pyogenes [1]): 5 mg/kg; MIC (Providencia rettgeri): 0.8 µg/mL (≈ 2.14 µM); MIC (Enterococcus faecalis): 0.2 µg/mL (≈ 0.534 µM); MIC (Pseudomonas aeruginosa): 1.6 µg/mL (≈ 4.27 µM); MIC (Staphylococcus aureus [2]): 0.05 µg/mL (≈ 0.134 µM); MIC (Streptococcus pyogenes [6]): 0.1 µg/mL (≈ 0.267 µM); MIC (Klebsiella pneumoniae): 0.2 µg/mL (≈ 0.534 µM); MIC (Escherichia coli [7]): 0.1 µg/mL (≈ 0.267 µM); MIC (Enterobacter cloacae): 0.1 µg/mL (≈ 0.267 µM); MIC (Streptococcus pneumoniae): 0.1 µg/mL (≈ 0.267 µM); MIC (Staphylococcus aureus [8]): 0.2 µg/mL (≈ 0.534 µM)
4 | CN[C@H](C)[C@@H]1CCN(c2cc3c(cc2F)c(=O)c(C(=O)O)cn3C2CC2)C1 | 3 | 0.05 (≈ 0.134 µM) | 0.8 (≈ 2.14 µM) | 0.2 (≈ 0.536 µM) | 1.6 (≈ 4.28 µM) | 0.2 (≈ 0.536 µM) | 36 |  | 0.05 (≈ 0.134 µM) | 0.4 (≈ 1.07 µM) | 0.1 (≈ 0.268 µM) | 0.05 (≈ 0.134 µM) | 0.2 (≈ 0.536 µM) | 
5 | CCNC(C)C1CCN(c2cc3c(c(N)c2F)c(=O)c(C(=O)O)cn3C2CC2)C1 (racemic) | 1 | 0.025 (≈ 0.0621 µM) | 0.8 (≈ 1.99 µM) | 0.05 (≈ 0.124 µM) | 1.6 (≈ 3.98 µM) | 0.1 (≈ 0.248 µM) |  | 5 | 0.013 (≈ 0.0323 µM) | 0.2 (≈ 0.497 µM) | 0.1 (≈ 0.248 µM) | 0.013 (≈ 0.0323 µM) | 0.05 (≈ 0.124 µM) | 
6 | C[C@H](N)[C@H]1CCN(c2c(F)c(N)c3c(=O)c(C(=O)O)cn(C4CC4)c3c2F)C1 (stereo in doubt; 32F-S,S) | 7 |  | 0.4 (≈ 1.02 µM) | 0.05 (≈ 0.127 µM) | 0.4 (≈ 1.02 µM) | 0.05 (≈ 0.127 µM) | > 25 |  |  | 0.1 (≈ 0.255 µM) | 0.05 (≈ 0.127 µM) | 0.025 (≈ 0.0637 µM) | 0.025 (≈ 0.0637 µM) | MIC (Staphylococcus aureus [2]): 0.013 µg/mL (≈ 0.0331 µM); MIC (Streptococcus pyogenes [6]): 0.05 µg/mL (≈ 0.127 µM)
7 | CN[C@H](C)[C@H]1CCN(c2c(F)c(N)c3c(=O)c(C(=O)O)cn(C4CC4)c3c2F)C1 |  |  |  |  |  |  |  | 13 |  |  |  |  |  | PD50 (Streptococcus pyogenes [1]): 13 mg/kg; MIC (Providencia rettgeri): 0.8 µg/mL (≈ 1.97 µM); MIC (Enterococcus faecalis): 0.2 µg/mL (≈ 0.492 µM); MIC (Pseudomonas aeruginosa): 3.1 µg/mL (≈ 7.63 µM); MIC (Staphylococcus aureus [2]): 0.05 µg/mL (≈ 0.123 µM); MIC (Streptococcus pyogenes [6]): 0.2 µg/mL (≈ 0.492 µM); MIC (Klebsiella pneumoniae): 0.8 µg/mL (≈ 1.97 µM); MIC (Escherichia coli [7]): 0.2 µg/mL (≈ 0.492 µM); MIC (Enterobacter cloacae): 0.2 µg/mL (≈ 0.492 µM); MIC (Streptococcus pneumoniae): 0.2 µg/mL (≈ 0.492 µM); MIC (Staphylococcus aureus [8]): 0.1 µg/mL (≈ 0.246 µM)
8 | CN[C@@H](C)[C@H]1CCN(c2nc3c(cc2F)c(=O)c(C(=O)O)cn3C2CC2)C1 | 15 | 0.2 (≈ 0.534 µM) | 0.8 (≈ 2.14 µM) | 0.8 (≈ 2.14 µM) | 3.1 (≈ 8.28 µM) | 0.4 (≈ 1.07 µM) | 23 |  | 0.4 (≈ 1.07 µM) | 0.4 (≈ 1.07 µM) | 0.2 (≈ 0.534 µM) | 0.4 (≈ 1.07 µM) | 0.8 (≈ 2.14 µM) | 
9 | O=C(O)c1cn(C2CC2)c2cc(N3CCNCC3)c(F)cc2c1=O [CIPROFLOXACIN] |  |  |  |  |  |  |  |  |  | 0.05 (≈ 0.151 µM) |  | 1.6 (≈ 4.83 µM) | 3.1 (≈ 9.36 µM) | ED50 (Escherichia coli [3]): 0.3 mg/kg; ED50 (Escherichia coli [4]): 1 mg/kg
10 | CN[C@H](C)[C@H]1CCN(c2cc3c(cc2F)c(=O)c(C(=O)O)cn3C2CC2)C1 |  | 0.05 (≈ 0.134 µM) | 0.8 (≈ 2.14 µM) | 0.2 (≈ 0.536 µM) | 3.1 (≈ 8.3 µM) | 0.2 (≈ 0.536 µM) |  | 82 | 0.1 (≈ 0.268 µM) | 0.4 (≈ 1.07 µM) | 0.2 (≈ 0.536 µM) |  | 0.4 (≈ 1.07 µM) | PD50 (Streptococcus pyogenes [1]): 7 mg/kg; MIC (Streptococcus pneumoniae): 0.2 µg/mL (≈ 0.536 µM)
11 | CCN[C@@H](C)[C@@H]1CCN(c2c(F)c(N)c3c(=O)c(C(=O)O)cn(C4CC4)c3c2F)C1 (stereo in doubt; 32H-S,R) |  |  |  |  |  |  |  | 6 |  |  |  |  |  | PD50 (Streptococcus pyogenes [1]): 3 mg/kg; MIC (Providencia rettgeri): 0.4 µg/mL (≈ 0.951 µM); MIC (Enterococcus faecalis): 0.025 µg/mL (≈ 0.0595 µM); MIC (Pseudomonas aeruginosa): 0.8 µg/mL (≈ 1.9 µM); MIC (Staphylococcus aureus [2]): 0.003 µg/mL (≈ 0.00714 µM); MIC (Streptococcus pyogenes [6]): 0.013 µg/mL (≈ 0.0309 µM); MIC (Klebsiella pneumoniae): 0.1 µg/mL (≈ 0.238 µM); MIC (Escherichia coli [7]): 0.1 µg/mL (≈ 0.238 µM); MIC (Enterobacter cloacae): 0.1 µg/mL (≈ 0.238 µM); MIC (Streptococcus pneumoniae): 0.013 µg/mL (≈ 0.0309 µM); MIC (Staphylococcus aureus [8]): 0.013 µg/mL (≈ 0.0309 µM)
12 | COc1c(N2CCC(CN)C2)c(F)cc2c(=O)c(C(=O)O)cn(C3CC3)c12 (stereo not given) | 0.6 | 0.003 (≈ 0.00799 µM) | 0.1 (≈ 0.266 µM) | 0.013 (≈ 0.0346 µM) | 0.8 (≈ 2.13 µM) | 0.05 (≈ 0.133 µM) | 11 |  | 0.003 (≈ 0.00799 µM) | 0.1 (≈ 0.266 µM) | 0.05 (≈ 0.133 µM) | 0.003 (≈ 0.00799 µM) | 0.025 (≈ 0.0666 µM) | 
13 | CCN[C@H](C)[C@@H]1CCN(c2nc3c(cc2F)c(=O)c(C(=O)O)cn3-c2ccc(F)cc2F)C1 | 6 | 0.05 (≈ 0.109 µM) | 3.1 (≈ 6.73 µM) | 0.4 (≈ 0.869 µM) | 3.1 (≈ 6.73 µM) | 0.8 (≈ 1.74 µM) | 10 |  | 0.2 (≈ 0.434 µM) | 1.6 (≈ 3.47 µM) | 0.8 (≈ 1.74 µM) | 0.2 (≈ 0.434 µM) | 0.2 (≈ 0.434 µM) | 
14 | CCNCC1CCN(c2c(F)cc3c(=O)c(C(=O)O)cn(C4CC4)c3c2C(F)(F)F)C1 (stereo not given) | 1 | 0.025 (≈ 0.0566 µM) |  |  |  |  | 2 |  |  |  |  |  |  | ED50 (Escherichia coli [3]): 2 mg/kg; ED50 (Escherichia coli [4]): 5 mg/kg
